The text below walks through data of ChEMBL document CHEMBL3585329, “Cafestol-Type Diterpenoids from the Twigs of Tricalysia fruticosa with Potential Anti-inflammatory Activity” (J Nat Prod, 2015).

pIC50: −log10 of the molar value. Active and inactive are the calls of the source. The rule behind the calls is not given here. Where only a bound is given, the exact number is not on record here.

For data set [1], the system named is RAW264.7. The experiment in a line: Inhibition of LPS-induced NO release in mouse RAW264.7 cells after 24 hrs by Griess reaction. In kind it is functional, cell-based. The settings on record: RAW264.7, 24 h. The method in brief: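 RAW 264.7 cells (10% heat-inactivated FBS, 3.0 mM glutamine, 37 °C, 5% CO2) seeded at 2 × 10^4 cells/mL. DMSO-solubilized compounds added 1 h before LPS. Supernatant nitrite measured by Griess reagent (0.1% naphthylethylene diamine, 1.0% sulfanilamide in 2.5% phosphoric acid), 10 min at room temperature, A550. NO quantified against a sodium nitrite standard curve. Positive control: N-monomethyl-L-arginine.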
A general note: The Griess reaction detects nitrite, a stable product of nitric oxide.

Data set [2] in a line: Cytotoxicity against mouse RAW264.7 cells assessed as cell survival up to 100 uM. The settings on record: read-out: Survival. In kind it is cell-based. A digest of the protocol:
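RAW 264.7 macrophages were grown with 3.0 mM glutamine, penicillin and streptomycin (100 U/mL each), and 10% heat-inactivated FBS at 37 °C in humidified 5% CO2. Cell survival was examined after exposure to each isolate at concentrations up to 100 μM.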

Data set [3] deals with Transcription factor p65 (Mus musculus) (UniProt Q04207). The experiment in a line: Inhibition of NFkappaBp65 activation in LPS-induced mouse RAW264.7 cells at 2.5 to 10 uM by Western blotting analysis. Format: cell-based. A digest of the protocol: (§1)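 Macrophages seeded at 1 × 10^6 cells/well, pretreated 1 h with 2.5, 5.0 or 10.0 μM test agent (DMSO), then stimulated with LPS 1 μg/mL. Dexamethasone 1.0 μM served as positive control. Lysis in ice-cold RIPA with 0.1% PMSF, 12000g for 20 min. SDS-PAGE, PVDF transfer, 5% skim-milk block, primary antibody overnight at 4 °C, HRP secondary (1:12 000) 1.5 h at RT, ECL detection. Means ± SD.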

Data set [4] has as its target MAP kinase p38 (Mus musculus) (UniProt P47811+O08911+Q9WUI1+Q9Z1B7). The data set is described as follows: Inhibition of LPS-stimulated p38 phosphorylation in mouse RAW264.7 cells by Western blotting analysis. Format: cell-based. The method in brief: as §1
(In general: Immunoblotting shows a protein as a band on a membrane.)

The target of data set [5] is NF-kappa-B inhibitor alpha (Mus musculus) (UniProt Q9Z1E3). The data set is described as follows: Inhibition of IkappaB alpha phosphorylation in LPS-induced mouse RAW264.7 cells by Western blotting analysis.
Data set [6] has as its system RAW264.7. The experiment in a line: Inhibition of LPS-stimulated ERK phosphorylation in mouse RAW264.7 cells by Western blotting analysis. In kind it is cell-based. A digest of the protocol:
as §1

In data set [7] the test system is RAW264.7. The data set is described as follows: Inhibition of LPS-stimulated JNK phosphorylation in mouse RAW264.7 cells by Western blotting analysis. In kind it is cell-based. A digest of the protocol:
as §1

Data set [8] deals with RAW264.7. The data set is described as follows: Suppression of LPS-induced iNOS protein expression in mouse RAW264.7 cells by Western blotting analysis. In kind it is functional, cell-based. The method in brief: as §1
Data set [9] relates to RAW264.7. The data set is described as follows: Suppression of LPS-induced TNFalpha protein expression in mouse RAW264.7 cells by ELISA. In kind it is functional, cell-based. The method in brief:
(§2)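 RAW 264.7 cells seeded at 4 × 10^5 cells/well and exposed to LPS with or without 2.5, 5.0 or 10.0 μM test agent (DMSO stock diluted in DMEM, added 1 h before LPS) for 18 h. Cytokine in cell-free supernatant measured by mouse ELISA kit per manufacturer's protocol. Means ± SD.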
On the technique in general: An ELISA detects its analyte on a solid surface through an enzyme-linked reagent.

The subject of data set [10] is RAW264.7. The experiment in a line: Suppression of LPS-induced IL6 protein expression in mouse RAW264.7 cells by ELISA. Format: functional, cell-based. A digest of the protocol: as §2

Sequence of NF-kappa-B inhibitor alpha (Mus musculus) (Q9Z1E3 whole entry, looked up): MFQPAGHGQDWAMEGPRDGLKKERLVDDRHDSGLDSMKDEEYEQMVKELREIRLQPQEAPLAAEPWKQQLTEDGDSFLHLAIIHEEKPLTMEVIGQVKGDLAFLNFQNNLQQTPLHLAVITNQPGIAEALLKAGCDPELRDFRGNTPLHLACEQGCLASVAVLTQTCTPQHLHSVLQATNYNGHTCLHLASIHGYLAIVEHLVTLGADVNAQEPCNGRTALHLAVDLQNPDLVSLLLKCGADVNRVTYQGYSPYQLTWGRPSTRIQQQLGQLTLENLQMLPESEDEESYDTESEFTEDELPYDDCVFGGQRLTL
Sequence of Transcription factor p65 (Mus musculus) (Q04207 whole entry): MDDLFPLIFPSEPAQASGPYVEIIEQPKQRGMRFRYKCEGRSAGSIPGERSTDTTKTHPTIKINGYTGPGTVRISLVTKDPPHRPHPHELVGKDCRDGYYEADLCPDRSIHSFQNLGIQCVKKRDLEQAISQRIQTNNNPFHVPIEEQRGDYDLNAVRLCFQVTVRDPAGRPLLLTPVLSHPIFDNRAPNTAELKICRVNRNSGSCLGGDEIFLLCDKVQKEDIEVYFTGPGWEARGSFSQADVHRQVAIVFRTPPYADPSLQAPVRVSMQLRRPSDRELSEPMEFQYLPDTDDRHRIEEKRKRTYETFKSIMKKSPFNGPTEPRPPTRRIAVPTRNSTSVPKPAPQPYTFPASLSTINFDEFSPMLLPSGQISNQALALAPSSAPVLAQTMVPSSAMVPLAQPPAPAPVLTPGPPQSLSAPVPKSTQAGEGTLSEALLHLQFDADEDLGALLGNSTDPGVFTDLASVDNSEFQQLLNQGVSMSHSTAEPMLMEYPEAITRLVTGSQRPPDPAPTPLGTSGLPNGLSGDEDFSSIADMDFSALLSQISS

In the case of `C[C@@]12CC[C@@]3(O)OC(=O)C=C3[C@H]1CC[C@@]13C[C@H](CC[C@@H]21)[C@@](O)(CO)[C@@H]3O`, in the data set with RAW264.7 [1], the pIC50 is less than 4.00. Besides, the viability in data set [2] is more than 90%.
Take `C[C@@]12CC[C@@]3(O)OC(=O)C=C3[C@H]1CC[C@@]13C[C@H](CC[C@H]12)[C@@](O)(CO)C3`: the pIC50 with RAW264.7 [1] was less than 4.00. Moreover, the viability in data set [2] was more than 90%.
In the data set with RAW264.7 [1], `C[C@@]12CC=C3OC(=O)C=C3[C@H]1CC[C@@]13C[C@@H](CC[C@@H]21)[C@@](O)(CO)[C@@H]3O` had a pIC50 of less than 4.00. Besides, the viability in data set [2] is more than 90%.
In the data set on RAW264.7 [1], `C[C@@]12CC[C@@]3(O)OC(=O)C=C3[C@H]1CC[C@]13C[C@](O)(CO)[C@@](O)(CC[C@H]12)C3` gave a pIC50 of less than 4.00. In addition, the viability in [2] is more than 90%.
The matching figures for `C[C@@]12CC=C3OC(=O)C=C3[C@H]1CC[C@@]13C[C@@H](CC[C@H]12)[C@@](O)(CO)C3`: less than 4.00 and more than 90%.
Regarding `C[C@@]12CC(=O)c3occc3[C@H]1CC[C@]13C[C@](O)(CO)[C@@](O)(CC[C@H]12)C3`, in the data set on RAW264.7 [1], the pIC50 is less than 4.00. Further, in data set [2], the viability is more than 90%.
As to `C[C@@]12[C@H](O)C=C3OC(=O)C=C3[C@H]1CC[C@@]13C[C@@H](CC[C@H]12)[C@@](O)(CO)C3`, the pIC50 with RAW264.7 [1] was less than 4.00. Also, the viability in [2] is more than 90%.
Taken in the same sequence, the figures for `C[C@@]12C=CC(=O)C[C@H]1CC[C@]13C[C@](O)(CO)[C@@](O)(CC[C@H]12)C3` were 4.57 and more than 90%.
`CO[C@@H]1C[C@@]2(CC[C@@]3(C)[C@@H]4CC[C@@H]5C[C@@]4(CC[C@H]23)C[C@]5(O)CO)C(=O)O1` gave a pIC50 in the data set with RAW264.7 [1] of less than 4.00. Also, in [2], the viability was more than 90%.
As to `CNC(=N)NCCC[C@H](N)C(=O)O` [TILARGININE], in the data set with RAW264.7 [1], the pIC50 is 4.39.
The compound `C[C@@]12CC[C@H]3OC(=O)C=C3[C@H]1CC[C@@]13C[C@@H](CC[C@H]12)[C@@](O)(CO)C3` showed a negative-log IC50 (pIC50) with RAW264.7 [1] of less than 4.00. Besides, the viability in [2] is more than 90%.
Take `CCOC(=O)/C=C1\C(=O)C=C[C@]2(C)[C@@H]1CC[C@]13C[C@](O)(CO)[C@@](O)(CC[C@H]12)C3`: the inhibition entry (in data set [3]; in [4]; in [5]; with RAW264.7 [6]; in the data set on RAW264.7 [7]) was “Active” each time. For the same compound, the pIC50 in the data set on RAW264.7 [1] was 5.18. Further, in [2], the viability is more than 90%. For the same compound, the inhibition entry in the data set on RAW264.7 [8], in the data set on RAW264.7 [9] and in the data set on RAW264.7 [10] was “Dose-dependent effect” each time.
`C[C@@]12CC[C@H]3OC(=O)C=C3[C@H]1CC[C@@]13C[C@H](CC[C@]12O)[C@@](O)(CO)C3`: the pIC50 with RAW264.7 [1] is less than 4.00. Also, in [2], the viability is more than 90%.
For `CC(=O)OC[C@]1(O)[C@@H]2CC[C@H]3[C@]4(C)CC[C@@]5(O)OC(=O)C=C5[C@H]4CC[C@]3(C2)[C@H]1O`, the pIC50 in the data set with RAW264.7 [1] was less than 4.00. The viability in [2] was more than 90%.

For orientation: pIC50 means the IC50 on a negative log10 scale, so that one unit is a factor of ten.
